Broadly, the inhibition is the relative decrease from the control value, in per cent.

These results are taken from PubChem BioAssay AID2170 (The Scripps Research Institute Molecular Screening Center, 2009).

Out of some 2,400 compounds screened, about 660 (28%) were called active.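 Rule for the calls: active = mean inhibition over replicate wells above the hit cutoff set for the earlier primary screen (cut at about 29% in these data); inactive = the rest.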 Not all results are given here.

In this test the test system is M18 aspartyl aminopeptidase (Plasmodium falciparum 3D7). Put plainly: inhibition of P. falciparum M18 aminopeptidase – biochemical, QFRET, recombinant enzyme, triplicate, confirmation (AID 2170).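 Note: 0% = median of test compound wells and 100% = 2 mM ZnCl2.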 The conditions noted are these: recombinant PfM18AAP, H-Glu-NHMec fluorogenic cleavage; at 7.35 µM; active compounds read high. In outline: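 Material: recombinant P. falciparum M18 aspartyl aminopeptidase; Medium: Cobalt-containing Tris buffer with BSA; Also added: H-Glu-NHMec fluorogenic substrate; Compound: 7.35 µM single dose; Timing: Enzyme–compound pre-incubation 30 min, substrate reaction 90 min, both 25 °C; Detection: fluorescence 340/450 nm at 0 and 90 min; Controls: ZnCl2 inhibitor control; Replicates: triplicate wells per compound.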
For `O=C(Nn1cnnc1)c1cc(Cl)ccc1Cl`, the inhibition was 55.1% (active).
Consider `O=C(Cn1c[n+](CC(=O)c2ccc([N+](=O)[O-])cc2)cn1)c1ccc([N+](=O)[O-])cc1`, for which the inhibition is 14% (inactive).
For `O=C(Nc1ccccc1Cl)Nn1cnnc1`, the inhibition was 65.9% (active).
For the molecule `Cc1ccc(-c2ccc(/C=C(\C#N)C(N)=S)o2)c([N+](=O)[O-])c1`, the inhibition is -32.7% (inactive).
Consider `CSc1n[nH]c(=S)n1N`, for which the inhibition was -12.7% (inactive).
Turning to `Cn1c(=O)[nH]c(=O)c2c1[nH]c(=S)n2Cc1ccccc1`, the inhibition is 6.35% (inactive).
Take `CC(OC(=O)c1ccc2noc(-c3ccccc3)c2c1)C(N)=O` (stereo not drawn): the inhibition is -28.2% (inactive).
Take `Oc1ccc(-c2csc(Nc3cccnc3)n2)cc1`: the inhibition was 56.6% (active).
The same measure for `CC(=O)N(c1ccc2oc(=O)sc2c1)S(=O)(=O)c1ccc(C)cc1`: -21.7% (inactive).
The same measure for `Cc1cc([N+](=O)[O-])c(-c2ccc(/C=N/n3cnnc3)o2)cc1Cl`: 10.6% (inactive); for `Cc1cc2c(C)nc(N/N=C/c3ccccc3)nc2o1`: -42.8% (inactive); for `CC(C)C1N=C2c3ccccc3N=C(SCC(=O)c3ccc(O)c(O)c3)N2C1=O` (stereo not drawn): 39% (active).
The same measure for `Cc1ccsc1/C=N/Nc1ccc(Cl)nn1`: -14.8% (inactive).
For `Cc1ccc(-c2noc(CC(c3ccccc3)c3ccccc3)n2)cc1`, the inhibition is -39.5% (inactive).
Take `CCOc1ccc(-n2c(O)c(/C=N/Nc3nnc(C)c(=O)[nH]3)c3ccccc3c2=O)cc1`: the inhibition was 12.4% (inactive).
For the molecule `N#CCC(=O)N/N=C/c1ccc(SCC(=O)Nc2ccccc2)o1`, the inhibition is -37.9% (inactive).
Turning to `Cc1ccc2nc(-c3cccc(Br)c3)cc(C(=O)Nn3cnnc3)c2c1`, the inhibition was 63.4% (active).
In the case of `Oc1cccc(/C=N/Nc2ccc(Cl)nn2)c1O`, the inhibition is 20.8% (inactive).
Regarding `Oc1ccc(/C=N/NC2=NCCCCC2)c(O)c1`, the inhibition was 41.8% (active).
For `CCOc1cccc(/C=N/NC(=S)NCCN2CCOCC2)c1O` the value was 16.9% (inactive); for `Cc1cccc(NC(=O)c2sc3nc(N4CCOCC4)c4c(c3c2N)CCCC4)c1`, 3.82% (inactive).
With `COc1cc(/C=N/NC(=S)Nc2cccnc2)cc(OC)c1O`, the inhibition is 35.5% (active).
`COc1cccc2cc(-c3cc(=O)oc4cc(C)c(O)cc34)oc12`: the inhibition was -27.8% (inactive).
For `CC/C(C)=N/Nc1nc2sc3c(c2c(=O)[nH]1)CC(C)(C)OC3` the value was 9.57% (inactive).
On to `CCN(CC)c1ccc(NC(=O)CCc2nnc3ccc(N4CCCCC4)nn23)c(C)c1`, for which the inhibition was -12.9% (inactive).
The same measure for `S=c1[nH]c(-c2cccs2)cn1-c1ccccc1`: 39.1% (active); for `CC1CCN(C(=O)c2ccc3c(c2)NC(=O)CN3)CC1`: -7.91% (inactive).
Take `NC(=O)C1CCN(C(=O)/C(=C/c2ccco2)NC(=O)c2ccccc2)CC1`: the inhibition was -45.2% (inactive).
The same measure for `O=c1nc(N/N=C/c2ccco2)cn[nH]1`: 18.9% (inactive); for `CCOc1ccc(C2C3=C(CCCC3=O)N(CC(=O)O)C3=C2C(=O)CCC3)cc1`: -43.7% (inactive).
Take `CC(C)c1ccc(NC(=S)NNc2ccc(Cl)c(C(=O)O)c2)cc1`: the inhibition is -43.7% (inactive).
For `O=C(CSC(=S)N1CCOCC1)c1cc(Br)cc(Br)c1O`, the inhibition is -45.7% (inactive).
Turning to `CCOC(=O)NNc1cc(C(F)(F)F)ccn1`, the inhibition was 28.2% (active).
Regarding `CC(=O)c1ccc(NC(=O)CCc2nnc3ccc(NCc4ccco4)nn23)cc1`, the inhibition was -28.5% (inactive).
In the case of `CNC(=O)c1c(NC(NC(=O)c2ccco2)C(=O)c2ccc(Cl)cc2)sc2c1CCCC2` (stereo not drawn), the inhibition was -18.7% (inactive).
On to `CCN1/C(=C/C(=S)Nc2ccccc2)Sc2ccccc21`, for which the inhibition was 0.1% (inactive).
`COc1ccc(OCc2nnc3n2N=C(c2ccccc2)C(CC(=O)O)S3)cc1` (stereo not drawn): the inhibition is 40.8% (active).
For `Cc1nc2ccc(S(=O)(=O)NCC(=O)O)cc2s1`, the inhibition is 12.5% (inactive).
Turning to `Cc1ccc(S(=O)(=O)N/N=C\c2cc3c(cc2[N+](=O)[O-])OCO3)cc1`, the inhibition is -7.72% (inactive).
Consider `CCN(CC)c1ccc2oc(=O)c(C)nc2c1`, for which the inhibition was 27.1% (inactive).
For `Cc1cc(C)nc(Nc2ncn[nH]2)n1` the value was 71.7% (active).
Turning to `CCN(CC)c1ccc(/C=N/Nc2nc(C)cc(C)n2)c(O)c1`, the inhibition was 16.4% (inactive).
As for `O=C(CC(n1cncn1)C(Cl)(Cl)Cl)c1ccc([N+](=O)[O-])cc1` (stereo not drawn), the inhibition was -9.53% (inactive).
For the molecule `Oc1ccc(/C=N/Nc2ccc(C(F)(F)F)cn2)cc1O`, the inhibition is 6.58% (inactive).
Consider `Cc1ccc(C)c(NC(=O)NNC(=O)c2ccc3ccccc3c2O)c1`, for which the inhibition is 4.3% (inactive).
The same measure for `CCN(CC)S(=O)(=O)c1cc([N+](=O)[O-])ccc1NNC(=O)Nc1ccccc1`: 25.9% (inactive).
Consider `CNC(=S)NNC(=O)c1ccc(N(C)C)cc1`, for which the inhibition was 12.2% (inactive).
As to `O=C(CSc1ncn[nH]1)Nc1ccnc2ccccc12`, the inhibition is 8.46% (inactive).
In the case of `COc1ccc(OC)c(Nc2nc(-c3ccc(O)c(O)c3)cs2)c1`, the inhibition was 42.4% (active).
With `O=C(Nc1cccc([N+](=O)[O-])c1)Nn1cnnc1`, the inhibition is 64.6% (active).
`Cc1ccc(NC(=O)c2c(NC(=O)CCC(=O)O)sc3c2CCCCC3)cc1`: the inhibition was -30.8% (inactive).
With `O=C1CCCCN1CCCC(=O)N1CCCC(Nc2ccc(F)cc2)C1` (stereo not drawn), the inhibition was -33.7% (inactive).
For `O=S(=O)(c1ccc(NC(=S)NN=C(C2CC2)C2CC2)cc1)N1CCOCC1` the value was 14.8% (inactive); for `COc1c(O)ccc2c1CN1CCc3cc4c(cc3C1C2)OCO4` (stereo not drawn), 9.45% (inactive); for `O=C(COc1ccc([N+](=O)[O-])cc1Cl)Nn1cnnc1`, 36.8% (active).
The same measure for `CC(C)(C)c1nnc(N/N=C/c2ccc(O)cc2)n(N)c1=O`: -22.7% (inactive).
Turning to `COc1ccc(N/C=C(\C2OC(=O)c3ccccc32)[N+](=O)[O-])cc1` (stereo not drawn), the inhibition was -36.7% (inactive).
The same measure for `Oc1c(C(c2ccco2)N2CCC3(CC2)OCCO3)sc2ncnn12` (stereo not drawn): -4.87% (inactive); for `Cc1nc2nc[nH]n2c(=O)c1C/C=C/c1ccccc1`: 50.7% (active); for `O=C(NNC(=O)c1ccco1)Nc1ccccc1`: 17.1% (inactive).
For `O=C(CN1CCN(c2ccc(O)cc2)CC1)Nc1ccc(-c2ccccc2)cc1`, the inhibition is -14.9% (inactive).
On to `COc1ccccc1-c1nnc(SCC(=O)Nc2cc(C)on2)o1`, for which the inhibition was -49.2% (inactive).
As for `CC(C)(C)NC(=O)C(c1ccncc1)N(C(=O)CNC(=O)c1ccco1)c1ccc2c(c1)OCO2` (stereo not drawn), the inhibition was -44.5% (inactive).
The same measure for `Cc1csc(NC(=O)NC2(C(F)(F)F)Oc3ccccc3O2)n1`: 68.6% (active).
For the molecule `Cc1cc2nc3c(=O)n(Cc4ccccc4)c(=O)[nH]c3nc2cc1N`, the inhibition was 7.01% (inactive).
With `Cc1c(CC(=O)N2CCN(C(=O)C3COc4ccccc4O3)CC2)c(=O)oc2c(O)c(O)ccc12` (stereo not drawn), the inhibition was 32.3% (active).
As for `COc1cc(NC(=S)N2CCCC(C)C2)c(OC)cc1Cl` (stereo not drawn), the inhibition was -0.38% (inactive).
With `O=C(Oc1ccc(Br)cc1C(=S)N1CCOCC1)c1cccc([N+](=O)[O-])c1`, the inhibition was -27.5% (inactive).
The same measure for `Cn1sc(=O)c2cc(S(=O)(=O)NC3CC3)ccc21`: -11.8% (inactive); for `O=C(N/N=C/c1ccc(O)c(O)c1)C1c2ccccc2Oc2ccccc21`: 37.3% (active).
For `Cc1onc(-c2ccccc2)c1C(=O)NNC(=S)NC(=O)c1ccc(F)cc1` the value was -38.8% (inactive).
As to `COc1ccc(/C=N/Nc2nc3ccccc3o2)cc1OC`, the inhibition was -38.4% (inactive).
Turning to `COc1ccc(OCc2n[nH]c(=S)n2N)cc1`, the inhibition was 20.3% (inactive).
As to `NC(=O)c1c(Nc2nc3c(F)cccc3s2)sc2c1CCCC2`, the inhibition is -18.3% (inactive).
In the case of `c1ccc2sc(NN=C3CCCC3)nc2c1`, the inhibition was -44.4% (inactive).
As for `c1ccc2c(c1)OCC(c1nn3cnnc3s1)O2` (stereo not drawn), the inhibition was -28.2% (inactive).
Turning to `Cc1nccn1CC(=O)N/N=C/c1ccc(O)c(O)c1`, the inhibition was 58.4% (active).
The same measure for `O=[N+]([O-])c1ccc(N2CCN(c3ccc(O)cc3)CC2)c(Cl)c1`: -3.08% (inactive); for `CCOCCCNC(=O)c1ccc(CS(=O)(=O)c2cccc(C(F)(F)F)c2)o1`: -29.5% (inactive); for `O=C(O)CCn1c(O)c(C=C2N=c3ccccc3=N2)sc1=S`: -42.5% (inactive).
As for `Cc1ccnc(-n2sc3ccccc3c2=O)n1`, the inhibition is 28.8% (active).
Take `Cn1c(SCC(=O)N/N=C/c2ccc(O)c(O)c2)nc2ccccc21`: the inhibition was 50.9% (active).
Regarding `Oc1ccc(N2CCN(C(=S)NCc3ccccc3)CC2)cc1`, the inhibition was -12.9% (inactive).
The same measure for `O=C(CSc1ncn[nH]1)Nc1nsc(-c2ccccc2)n1`: 14.9% (inactive).
Take `O=C(CN1CCN(S(=O)(=O)c2cc(Cl)ccc2Cl)CC1)c1ccc(O)c(O)c1`: the inhibition is 31.5% (active).
For `OCCN1CCN(C(=S)c2ccc(-c3ccccc3)cc2)CC1` the value was 14.5% (inactive); for `CN(C)c1ccc(C(CC(=O)O)C(=O)O)cc1` (stereo not drawn), -38.2% (inactive); for `ClC1(Cl)CC1CSc1ncn[nH]1` (stereo not drawn), 11.5% (inactive).
The same measure for `O=C(CO/N=C/c1ccccc1O)NNC(=O)c1ccccc1Cl`: 42.3% (active).
Regarding `Cc1nnc(SCC(=O)Nn2cnnc2)s1`, the inhibition was 29.1% (active).
Take `COc1cc(/C=N/Nc2nn3cnnc3c3ccccc23)cc(OC)c1OC`: the inhibition was -33.8% (inactive).
Take `COc1cc(S(=O)(=O)Nc2ncn[nH]2)ccc1Cl`: the inhibition is 34.1% (active).
The same measure for `Cc1cc(/C=N/Nc2ccc([N+](=O)[O-])cn2)c(C)n1-c1cccc(C(=O)O)c1`: -23.4% (inactive); for `COc1cc(/C=N\Nc2ccc([N+](=O)[O-])cn2)ccc1OCC(=O)O`: -18% (inactive); for `COc1cc(/C=C2/C(=O)NN(c3cccc(Cl)c3)C2=O)cc(Br)c1O`: 12.9% (inactive).
For the molecule `CC(/C=C/C1(O)C(C)CC(=O)CC1(C)C)OC1OC(CO)C(O)C(O)C1O` (stereo not drawn), the inhibition was 11.3% (inactive).
The same measure for `CC1(C)CC(=O)C/C(=N\NC(=O)c2cccs2)C1`: 3.68% (inactive).
As to `COc1ccc2c(c1)C(C)=CC(C)(C)N2C(=O)Nc1ccccc1`, the inhibition is -22.9% (inactive).
As to `NC(=S)N/N=C/c1coc2cc(Cl)ccc2c1=O`, the inhibition is -23.6% (inactive).
Turning to `O=C(O)c1cccc(NC(=S)N/N=C/c2c[nH]c3ccccc23)c1`, the inhibition is 3.61% (inactive).
For `c1ccc(-c2ccc3c(c2)NC(C2Nc4cc(-c5ccccc5)ccc4O2)O3)cc1` (stereo not drawn), the inhibition was -52.4% (inactive).
Consider `CC(C)(C)C(=O)OCc1nc(-c2ccc(O)c(O)c2)cs1`, for which the inhibition was 53.5% (active).
In the case of `NC(=O)c1c(NC(=O)CSc2nnc(-c3ccco3)n2N)sc2c1CCCC2`, the inhibition is -70.9% (inactive).
As for `Cc1ccc(Cl)cc1-c1ccc(/C=N/n2cnnc2)o1`, the inhibition was -18.6% (inactive).
For the molecule `Cc1cc(C)nc(NNC2=CC(=O)CC(C)(C)C2)n1`, the inhibition was 44.3% (active).
As for `Cc1cc(-c2ccc(/C=N/n3cnnc3)o2)c([N+](=O)[O-])cc1C`, the inhibition was 0.8% (inactive).
For `CCCc1nc2ccccc2c(=O)n1/N=C/c1ccc(O)c(O)c1` the value was 28.4% (active); for `ONC(=Nc1ccccc1)c1ccccc1Cl`, -2.39% (inactive).
The same measure for `S=c1[nH]nc2c3c4c(sc3ncn12)CCCC4`: -11.8% (inactive).
For `O=C(CSc1ncn[nH]1)Nc1nc(-c2cccc([N+](=O)[O-])c2)cs1` the value was 36.5% (active); for `CCn1c(CNS(=O)(=O)c2ccc(Cl)cc2)n[nH]c1=S`, -0.52% (inactive); for `CCn1ccnc1CNC(=O)CC1C(=O)NCCN1Cc1ccc(F)cc1Cl` (stereo not drawn), -24.5% (inactive).
Turning to `COc1cc(Br)cc(/C=N/c2ncn[nH]2)c1O`, the inhibition is 62.9% (active).
